An excerpt weighted towards active compounds, which were near 1.6% of everything screened.
TDP2 absorb: TDP2 (human) inhibition, absorbance primary screen | AID 720702 | recombinant TDP2, T5PNP hydrolysis, p-nitrophenol absorbance 415 nm | inhibition, % at 12.8 µM | 0.34% of 370,000 active | O95551;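 active = inhibition above the mean of all tested compounds plus 3 SD, set per campaign, cut at about 25% in these data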;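 note: 0% = DMSO with enzyme and 100% = buffer with substrate but no TDP2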
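System – recombinant human TDP2 · Quantity – TDP2 enzyme at 120 nM final · Doses – single concentration, 12.8 µM nominal, with 1% DMSO · Incubation – 2 h at 37 °C · Measured by – epi absorbance of p-nitrophenol freed from T5PNP by hydrolysis · Read-out – % inhibition relative to enzyme-containing and enzyme-free wells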
LEDGF integ inh: blocks HIV-1 LEDGF/p75-dependent DNA integration; TR-FRET IN-LEDGF/p75 DNA integration, Eu/Cy5; AID 743269; 0.64% of 370,000 active; inhibition, % at 3.7 µM;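 active = inhibition above the screen-wide mean plus 3 SD, cut at about 13% in these data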;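 note: signal is the Cy5 over europium emission ratio at 671 and 618 nm; 0% = plate median of compound wells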
MBD2 inh: inhibitors of human MBD2 binding to methylated oligonucleotide; AID 686964; 0.31% of 370,000 active; inhibition, % at 4.4 µM; Q9UBB5; TR-FRET; in the data active = inhibition above about 13%
UHRF1 binding: UHRF1 methyl-DNA binding inhibition; Q96T88; UHRF1 binding to methylated oligo, TR-FRET; inhibition, % at 4.4 µM; 0.75% of 370,000 active; AID 687016; in the data active = inhibition above about 21%;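 note: UHRF1 SRA domain binding a hemimethylated CpG hairpin DNA probe; 0% = median of test compound wells and 100% = reference inhibitor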
Target sequence (Q96T88 whole entry, looked up, the tested form may be a part): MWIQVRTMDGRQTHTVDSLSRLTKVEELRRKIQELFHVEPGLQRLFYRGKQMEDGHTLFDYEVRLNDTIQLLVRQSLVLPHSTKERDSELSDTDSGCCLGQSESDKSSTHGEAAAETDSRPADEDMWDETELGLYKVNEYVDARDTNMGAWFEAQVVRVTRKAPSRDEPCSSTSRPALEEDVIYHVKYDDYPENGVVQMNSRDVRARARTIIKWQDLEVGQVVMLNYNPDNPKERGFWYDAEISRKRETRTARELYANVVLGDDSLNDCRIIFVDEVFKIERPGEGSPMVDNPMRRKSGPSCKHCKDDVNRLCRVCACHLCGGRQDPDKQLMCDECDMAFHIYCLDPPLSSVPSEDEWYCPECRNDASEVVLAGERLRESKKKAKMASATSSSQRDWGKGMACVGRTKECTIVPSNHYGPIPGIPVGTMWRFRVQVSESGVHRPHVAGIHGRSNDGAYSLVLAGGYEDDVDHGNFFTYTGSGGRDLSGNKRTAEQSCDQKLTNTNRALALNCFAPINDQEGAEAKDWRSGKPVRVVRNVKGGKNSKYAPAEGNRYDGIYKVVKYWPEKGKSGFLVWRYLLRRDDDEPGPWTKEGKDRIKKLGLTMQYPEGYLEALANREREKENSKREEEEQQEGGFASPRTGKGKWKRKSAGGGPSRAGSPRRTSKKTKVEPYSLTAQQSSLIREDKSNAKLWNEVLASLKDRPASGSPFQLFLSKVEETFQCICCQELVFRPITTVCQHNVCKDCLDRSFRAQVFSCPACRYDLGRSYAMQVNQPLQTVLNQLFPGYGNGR
An asterisk follows results filed as active.

SMILES	TDP2 absorb	LEDGF integ inh	MBD2 inh	UHRF1 binding
CC1=NN(c2ccccc2)C(=O)C1=Cc1ccccc1	72.9*	11.8	4.8	16.4
COc1ccc2c(c1OC)CN(C)CCc1cc3c(cc1C(=O)C2)OCO3	12.7	6.1	13.1	21.0*
N/C(=N\OC(=O)/C=C/c1ccc(Br)cc1)c1ccccn1	18.3	1.4	3.0	22.9*
NC(=O)CSc1nnc(-c2ccc(S(=O)(=O)N3CCCCC3)cc2)n1-c1ccccc1	0.0	-0.9	4.4	40.4*
C[C@@H]1CN([C@@H](C)CO)C(=O)Cc2cc(NC(=O)Nc3ccc(C(F)(F)F)cc3)ccc2O[C@@H]1CN(C)S(=O)(=O)c1ccc(Cl)cc1	-9.8	-0.9	-6.0	0.0
O=C(O)c1cc(-c2ccco2)nc2ccccc12	0.8	7.5	2.6	17.6
Cc1ccc(N2CC(=O)Nc3c(sc4nc(C)cc(C)c34)C2=O)cc1	6.3	3.0	5.6	25.2*
COCCN(C(=O)CSc1ncn[nH]1)c1c(N)n(Cc2ccccc2)c(=O)[nH]c1=O	-12.4	4.9	4.3	26.9*
CCn1cc([N+](=O)[O-])nc1C	5.5	2.7	0.8	0.3
CCOC(=O)C1(CCCc2ccccc2)CCN(C(=O)COC)CC1	2.0	-3.6	-5.6	0.5
CCN(CC)S(=O)(=O)c1ccc(C)c(NC(=O)/C=C/c2cccs2)c1	10.1	6.5	10.4	21.7*
CCCc1cc(=O)[nH]c(SCC(=O)N(C)Cc2ccccc2)n1	-4.9	1.1	-3.1	8.9
Cn1c(=O)n(CCOc2ccccc2Cl)c2ccccc21	4.9	-3.5	-5.4	-0.6
Cc1ccc(/C=C/C(=O)Nc2ccc(O)c3c(=O)cc(-c4ccccc4Cl)oc23)cc1	-7.1	-3.0	-0.5	2.4
C=CCNc1oc(-c2ccc(Cl)cc2)nc1C#N	6.4	-3.0	-5.3	-4.0
COc1cc(CC2COC(c3ccc(O)c(OC)c3)C2COC(C)=O)ccc1O (stereo not given)	10.3	14.3*	12.4	13.7
CC(=O)O[C@H]1CC[C@@]2(C)C(=CC[C@H]3[C@@H]4CC[C@H](C(C)=O)[C@@]4(C)CC[C@@H]32)C1	0.2	-1.6	-0.8	-1.3
O=C(NNC(=O)c1cc(-c2ccccc2)nc2ccccc12)Nc1cccc(Cl)c1	-0.8	-3.8	-0.8	80.6*
O=C(c1ccc(Cl)c(S(=O)(=O)N2CCCCC2)c1)N1CCCC1	0.5	2.3	2.4	1.0
O=C(CSc1n[nH]c(-c2ccco2)n1)Nc1ccccc1F	-12.8	0.0	-2.8	-2.5
CCOC(=O)C1(Cc2cccc(OC)c2)CCN(C/C=C/c2ccccc2)CC1	-7.0	-2.1	2.6	32.5*
CC1=NN(c2ccccc2)C(=O)/C1=C/c1ccc[nH]1	-2.0	-1.2	-2.6	-7.5
Cc1ccc(NC(=O)Nc2ccc(Cl)c(Cl)c2)nc1	-1.1	-2.7	0.6	1.1
COc1cccc(NS(=O)(=O)c2ccc3c(c2)NC(=O)C(C)C(=O)N3)c1 (stereo not given)	-0.5	7.0	-6.6	0.4
COc1cc(C(=O)OCC(=O)Nc2c(C)n(C)n(-c3ccccc3)c2=O)c([N+](=O)[O-])cc1OC	0.5	5.5	2.1	32.2*
SMILES	TDP2 absorb	LEDGF integ inh	MBD2 inh	UHRF1 binding
COC(=O)c1ccc(/C=C/c2c(-c3ccsc3)sc3ccccc23)cc1	0.1	2.1	-1.4	23.2*
Clc1ccc(Nc2ccc(NCc3ccccc3)nn2)cc1	-1.0	-4.5	-10.0	-2.6
COc1ccccc1Cn1c(SCC(N)=O)nc2c(oc3ccccc32)c1=O	-4.8	-0.8	0.9	61.4*
Cc1cc(C)c(NS(=O)(=O)c2ccc3c(c2)oc(=O)n3C)c(C)c1	-0.6	-0.8	-0.9	39.4*
C/C=C/c1ccc(OCCNCc2ccccc2)c(OC)c1	-4.4	0.9	0.3	-1.5
O=C(NCC1CCCO1)C(c1cccs1)N(C(=O)c1ccc(-c2ccccc2)[nH]1)C1CCCC1 (stereo not given)	-10.6	0.1	1.6	-3.2
CCCc1nc2c3ccccc3ccn2c1Cc1cccc(F)c1	-15.9	4.2	4.3	21.1*
O=C1[C@@H](Oc2ccccc2)[C@@H](c2ccccc2)N1c1ccccc1	1.4	0.6	10.8	22.4*
O=C(N/N=C/c1ccc(F)cc1)c1ccccc1	3.1	-5.1	-3.7	27.1*
Cc1cc(-c2csc(NC(=O)c3cc4ccccc4o3)n2)c(C)n1C	-9.9	14.4*	0.1	3.5
Cc1ccc(Cl)cc1NC(=S)N(Cc1ccccc1)Cc1cccnc1	-9.6	-7.4	9.4	24.8*
CN1CCN(C(=O)OC2CC3CC2[C@H]2CCCCN2C3=O)CC1 (stereo not given in full)	6.8	0.8	2.4	21.1*
O=C(NCc1ccccc1)c1ccc2nccnc2c1	3.5	3.3	-6.4	2.0
CCN1C(=O)[C@@H]2[C@H](C1=O)[C@@H]1C(=O)Nc3ccccc3C(=O)N1[C@@H]2c1ccccc1	9.6	0.2	2.6	0.2
O=C(Nc1ccccc1N1CCOCC1)c1cnccn1	4.0	4.1	-1.7	37.3*
CC(C)C[C@@H](CN)NC(=O)c1nc[nH]c1C(=O)N[C@@H](Cc1c[nH]c2ccccc12)C(=O)CNC[C@H](C)NC(=O)c1nc[nH]c1C(=O)N[C@@H](C)C(=O)O	10.4	-1.2	12.2	23.6*
C[C@@H](NC(=O)OC(C)(C)C)C(=O)NCC1CCC(C(=O)N[C@@H](Cc2ccccc2)C(=O)O)CC1 (stereo not given in full)	-3.4	2.9	2.4	4.7
O=[N+]([O-])c1cccc(C=Nc2cccc3ccccc23)c1O	2.4	-3.7	-11.4	-7.5
CCc1nnc(NC(=O)CN2CCN(C(=O)c3ccccc3)CC2)s1	-6.2	0.0	11.8	24.3*
COc1ccccc1-c1ccc(SCc2cccc(F)c2)nn1	-5.2	-4.7	-5.6	57.6*
NC(=S)n1[nH]c(-c2ccccc2)c(N=Nc2ccccc2C(=O)N2CCOCC2)c1=O	-0.7	1.4	-13.7	-18.9
COc1ccc2c(CC(=O)OCC(=O)N(C)c3c(N)n(Cc4ccccc4)c(=O)[nH]c3=O)coc2c1	1.0	-0.9	4.7	21.6*
CC(=O)c1ccc(NC(=O)[C@@]2(CC(=O)O)CC(/C=C/c3ccccc3)=NO2)cc1	-5.1	-1.9	-1.8	53.5*
COC(=O)c1ccc(N2CCOCC2)c(NC(=O)Nc2cccc(OC)c2)c1	3.4	-4.6	-4.1	23.9*
COc1ccc(-c2sc3ccccc3c2/C=C/c2ccc(N)cc2)cc1	3.5	-4.2	-0.7	-0.6
